The values below come from ChEMBL document CHEMBL1127071, “Structure-activity relationships of C-terminal endothelin hexapeptide antagonists” (J Med Chem, 1993).

The target in test [1] is T1, Endothelin receptor (Rattus norvegicus, UniProt P26684+P21451).
T1 sequence (P26684 whole entry): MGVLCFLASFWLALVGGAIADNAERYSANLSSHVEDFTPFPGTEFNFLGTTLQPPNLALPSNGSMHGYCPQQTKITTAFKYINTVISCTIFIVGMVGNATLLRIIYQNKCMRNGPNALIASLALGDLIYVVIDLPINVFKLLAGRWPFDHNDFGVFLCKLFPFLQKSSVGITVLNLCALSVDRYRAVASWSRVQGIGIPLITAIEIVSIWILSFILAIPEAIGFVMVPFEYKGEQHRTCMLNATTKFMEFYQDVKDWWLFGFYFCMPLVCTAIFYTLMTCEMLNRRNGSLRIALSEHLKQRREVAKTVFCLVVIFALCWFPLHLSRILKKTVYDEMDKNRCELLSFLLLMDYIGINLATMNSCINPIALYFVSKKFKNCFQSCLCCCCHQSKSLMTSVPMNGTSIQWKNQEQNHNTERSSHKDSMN
T1 sequence (P21451 whole entry): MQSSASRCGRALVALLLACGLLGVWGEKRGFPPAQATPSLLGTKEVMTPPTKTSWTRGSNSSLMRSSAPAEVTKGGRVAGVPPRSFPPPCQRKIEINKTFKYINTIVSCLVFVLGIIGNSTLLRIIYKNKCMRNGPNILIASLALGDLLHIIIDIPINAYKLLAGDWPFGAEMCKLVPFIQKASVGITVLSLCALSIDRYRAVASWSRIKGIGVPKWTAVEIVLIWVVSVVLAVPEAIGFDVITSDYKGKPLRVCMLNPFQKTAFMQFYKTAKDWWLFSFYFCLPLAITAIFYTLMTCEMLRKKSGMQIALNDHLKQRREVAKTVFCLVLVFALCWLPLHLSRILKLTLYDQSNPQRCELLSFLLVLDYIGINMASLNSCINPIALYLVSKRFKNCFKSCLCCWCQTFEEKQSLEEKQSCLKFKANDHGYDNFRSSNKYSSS
Kind of test: Binding affinity against Endothelin receptor from rat heart ventricle. It is filed as protein assay.

The species entered for test [2] is Rattus norvegicus. Nature of the test: Inhibition of ET-1 stimulated inositol phosphate accumulation in rat fibroblast. The test is classed as functional, organism-based. In a few lines:
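Rat skin fibroblasts prelabelled with [3H]inositol; ET-1-stimulated accumulation of total [3H]inositol phosphates in presence of Li+, measured by anion-exchange chromatography.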

The target of test [3] is T2, Endothelin receptor type B (Rattus norvegicus, UniProt P21451).
T2 sequence (P21451 whole entry): T1 sequence (P21451 whole entry)
Nature of the test: (§1) Effective concentration against Endothelin B receptor from rat cerebellum. The test is classed as tissue-based.

The species entered for test [4] is Oryctolagus cuniculus. Nature of the test: Inhibition of ET-1 stimulated arachidonic acid release in rabbit renal artery vascular smooth muscle cells. The test is classed as functional.
Test [5] concerns the target T2, Endothelin receptor type B. Described as §1. The test is classed as tissue-based. In a few lines:
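Competition binding of 30 pM [125I]-ET-1 (2,000 Ci/mmol) to 5 µg membranes: rabbit renal artery vascular smooth muscle (ETA) or adult rat cerebellum (ETB). Buffer is 20 mM Tris, 2 mM EDTA, 100 µM PMSF and 100 µM bacitracin, pH 7.4, 37 °C, 2 h. Reaction stopped by GF/B filtration. Nonspecific binding measured with 100 nM ET-1. Triplicate points; IC50 from a one-site nonlinear fit.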
This is another data set of the same source.

The species named for test [6] is Oryctolagus cuniculus. Nature of the test: Effective concentration against ET-1 stimulated arachidonic acid release in rabbit renal artery vascular smooth muscle cells. The test is classed as functional. Summed up:
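Confluent rabbit renal artery smooth muscle cells loaded 18 h at 37 °C with 0.25 µCi/mL [3H]arachidonic acid in DME/F12 with 0.5% FCS. Cells washed in Hank's/10 mM HEPES/fatty acid-free BSA buffer with three 5-min incubations. Then exposed 30 min to test compound (1 nM to 1 µM) plus 0.3 nM ET-1. Released [3H] counted by liquid scintillation; IC50 determined.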

Where a SMILES comes first, the peptide text is derived from it. [ ]: non-standard residue; d: D form. dDip = N[C@@H](C(=O)O)C(c1ccccc1)c1ccccc1; d2Nal = N[C@H](Cc1ccc2ccccc2c1)C(=O)O; Orn = NCCC[C@H](N)C(=O)O Bounds are passed on as bounds.

For orientation: IC50 means the concentration that gives 50% inhibition. A high value points to lower potency. For `CC[C@H](C)[C@H](NC(=O)[C@@H](NC(=O)[C@@H](CC(=O)O)NC(=O)[C@H](CC(C)C)NC(=O)[C@H](Cc1c[nH]cn1)NC(C)=O)[C@@H](C)CC)C(=O)N[C@@H](Cc1c[nH]c2ccccc12)C(=O)O`, the IC50 in test [1] was 37000 nM; in test [2], over 50000 nM.
Turning to `CC[C@H](C)[C@H](NC(=O)[C@H](CC(=O)O)NC(=O)[C@H](CCC(=O)O)NC(=O)[C@@H](Cc1ccccc1)NC(C)=O)C(=O)N[C@@H](Cc1c[nH]c2ccccc12)C(=O)O`, the concentration for half-maximal inhibition (IC50) is 740 nM in test [1], 840 nM in test [3] and 600 nM in test [4].
For `CC[C@H](C)[C@H](NC(=O)[C@H](CC(=O)O)NC(=O)[C@H](CC(C)C)NC(=O)[C@H](N)Cc1ccccc1)C(=O)N[C@H](C(=O)N[C@@H](Cc1c[nH]c2ccccc12)C(=O)O)[C@@H](C)CC`, the values for the IC50 in test [1] and in test [3] were 12400 nM and 2600 nM, respectively.
On to `CC[C@H](C)[C@H](NC(=O)[C@H](CC(=O)O)NC(=O)[C@H](CC(C)C)NC(=O)[C@@H](Cc1ccccc1)NC(C)=O)C(=O)N[C@H](C(=O)N[C@@H](Cc1csc2ccccc12)C(=O)O)[C@@H](C)CC`, for which the IC50 in test [1] was 3800 nM; in test [3], 9800 nM; in test [4], over 10000 nM.
`CC[C@H](C)[C@H](NC(=O)[C@H](CCCCN)NC(=O)[C@H](CC(C)C)NC(=O)[C@@H](Cc1ccccc1)NC(C)=O)C(=O)N[C@H](C(=O)N[C@@H](Cc1c[nH]c2ccccc12)C(=O)O)[C@@H](C)CC`: the IC50 in test [1] was 12000 nM; in test [3], over 10000 nM.
For the compound `CC[C@H](C)[C@H](NC(=O)[C@H](CCC(=O)O)NC(=O)[C@H](CC(=O)O)NC(=O)[C@H](CC(C)C)NC(=O)[C@@H](Cc1ccccc1)NC(C)=O)C(=O)N[C@@H](Cc1c[nH]c2ccccc12)C(=O)O`, the IC50 in test [1] is 9000 nM; in test [3], over 10000 nM; in test [4], over 10000 nM.
In turn, `CC[C@H](C)[C@H](NC(=O)[C@H](CC(=O)O)NC(=O)[C@H](CC(C)C)NC(=O)[C@@H](Cc1ccc2ccccc2c1)NC(C)=O)C(=O)N[C@H](C(=O)N[C@@H](Cc1c[nH]c2ccccc12)C(=O)O)[C@@H](C)CC` (Ac-[d2Nal]LDIIW-OH) came in with an IC50 in test [4] of 1900 nM.
Usually EC50 stands for the concentration that produces a half-maximal response. As for `CC[C@H](C)[C@H](NC(=O)[C@H](CC(=O)O)NC(=O)[C@H](CCC(=O)O)NC(=O)[C@H](NC(C)=O)C(c1ccccc1)c1ccccc1)C(=O)N[C@H](C(=O)N[C@@H](Cc1c[nH]c2ccccc12)C(=O)O)[C@@H](C)CC` (Ac-[dDip]EDIIW-OH), the results for the EC50 in test [5] and in test [6] were 52 nM and 130 nM, respectively.
The like results for `CC[C@H](C)[C@H](NC(=O)[C@H](CC(=O)O)NC(=O)[C@H](CC(C)C)NC(=O)[C@H](NC(C)=O)C(c1ccccc1)c1ccccc1)C(=O)N[C@H](C(=O)N[C@@H](Cc1ccc(O)cc1)C(=O)O)[C@@H](C)CC` (Ac-[dDip]LDIIY-OH) were, in that order, 6100 nM and 4300 nM.
The like results for `CC[C@H](C)[C@H](NC(=O)[C@H](CC(=O)O)NC(=O)[C@H](CC(C)C)NC(=O)[C@H](NC(C)=O)C(c1ccccc1)c1ccccc1)C(=O)N[C@H](C(=O)N[C@@H](Cc1c[nH]c2ccccc12)C(=O)O)C(C)C` (Ac-[dDip]LDIVW-OH) were, in that order, 6000 nM and 2600 nM.
The like results for `CC[C@H](C)[C@H](NC(=O)[C@@H](NC(=O)[C@H](CC(=O)O)NC(=O)[C@H](CC(C)C)NC(=O)[C@H](NC(C)=O)C(c1ccccc1)c1ccccc1)C(C)C)C(=O)N[C@@H](Cc1c[nH]c2ccccc12)C(=O)O` (Ac-[dDip]LDVIW-OH) were, in that order, 50 nM and 29 nM.
On to `CC[C@H](C)[C@H](NC(=O)[C@H](Cc1ccccc1)NC(=O)[C@H](CC(C)C)NC(=O)[C@H](NC(C)=O)C(c1ccccc1)c1ccccc1)C(=O)N[C@H](C(=O)N[C@@H](Cc1c[nH]c2ccccc12)C(=O)O)[C@@H](C)CC` (Ac-[dDip]LFIIW-OH), for which the results for the EC50 in test [5] and in test [6] were 60 nM and 1300 nM, respectively.
The like results for `CC[C@H](C)[C@H](NC(=O)[C@H](CC(=O)O)NC(=O)[C@H](CCCN)NC(=O)[C@H](NC(C)=O)C(c1ccccc1)c1ccccc1)C(=O)N[C@H](C(=O)N[C@@H](Cc1c[nH]c2ccccc12)C(=O)O)[C@@H](C)CC` (Ac-[dDip][Orn]DIIW-OH) were, in that order, 150 nM and 30 nM.
`CC[C@H](C)[C@H](NC(=O)[C@H](CC(=O)O)NC(=O)[C@H](C)NC(=O)[C@@H](Cc1ccccc1)NC(C)=O)C(=O)N[C@H](C(=O)N[C@@H](Cc1c[nH]c2ccccc12)C(=O)O)[C@@H](C)CC` (Ac-[dF]ADIIW-OH): the IC50 was found to be 420 nM in test [1], 290 nM in test [3] and 330 nM in test [4].
With `CC[C@H](C)[C@H](NC(=O)[C@H](C)NC(=O)[C@H](CC(=O)O)NC(=O)[C@H](CC(C)C)NC(=O)[C@@H](Cc1ccccc1)NC(C)=O)C(=O)N[C@@H](Cc1c[nH]c2ccccc12)C(=O)O` (Ac-[dF]LDAIW-OH), the values for the IC50 in test [1], in test [3] and in test [4] were 1610 nM, 450 nM and 1500 nM, respectively.
As for `CC[C@H](C)[C@H](NC(=O)[C@H](CC(=O)O)NC(=O)[C@H](CC(C)C)NC(=O)[C@@H](Cc1ccccc1)NC(C)=O)C(=O)N[C@@H](C)C(=O)N[C@@H](Cc1c[nH]c2ccccc12)C(=O)O` (Ac-[dF]LDIAW-OH), the IC50 in test [1] is 6830 nM; in test [3], over 10000 nM; in test [4], over 10000 nM.
For `CC[C@H](C)[C@H](NC(=O)[C@H](CC(=O)O)NC(=O)[C@H](CC(C)C)NC(=O)[C@@H](Cc1ccccc1)NC(C)=O)C(=O)N[C@H](C(=O)N[C@@H](Cc1c[nH]c2ccccc12)C(=O)O)[C@@H](C)CC` (Ac-[dF]LDIIW-OH), the IC50 in test [1] came to 740 nM; in test [3], 2000 nM.
Take `CC[C@H](C)[C@H](NC(=O)[C@H](CC(=O)O)NC(=O)[C@H](CC(C)C)NC(=O)[C@@H](Cc1ccccc1)NC(C)=O)C(=O)N[C@@H](Cc1c[nH]c2ccccc12)C(=O)O` (Ac-[dF]LDIW-OH): the IC50 was 24500 nM in test [1] and over 10000 nM in test [3].
Take `CC[C@H](C)[C@H](NC(=O)[C@H](Cc1ccccc1)NC(=O)[C@H](CC(C)C)NC(=O)[C@@H](Cc1ccccc1)NC(C)=O)C(=O)N[C@H](C(=O)N[C@@H](Cc1c[nH]c2ccccc12)C(=O)O)[C@@H](C)CC` (Ac-[dF]LFIIW-OH): the IC50 in test [1] was found to be 380 nM; in test [3] it was 36 nM.
`CC[C@H](C)[C@H](NC(=O)[C@H](CC(=O)O)NC(=O)[C@H](CCCN)NC(=O)[C@@H](Cc1ccccc1)NC(C)=O)C(=O)N[C@H](C(=O)N[C@@H](Cc1c[nH]c2ccccc12)C(=O)O)[C@@H](C)CC` (Ac-[dF][Orn]DIIW-OH): the results for the IC50 in test [1] and in test [3] were 680 nM and 2450 nM, respectively.
`CC[C@H](C)[C@H](NC(=O)[C@H](CC(=O)O)NC(=O)[C@H](CC(C)C)NC(=O)[C@@H](Cc1ccc(O)cc1)NC(C)=O)C(=O)N[C@H](C(=O)N[C@@H](Cc1c[nH]c2ccccc12)C(=O)O)[C@@H](C)CC` (Ac-[dY]LDIIW-OH): the values for the IC50 in test [3] and in test [4] were 7000 nM and 250 nM, respectively.
On to `CC[C@H](C)[C@H](NC(=O)[C@H](CC(=O)O)NC(=O)[C@H](CC(C)C)NC(=O)[C@H](N)C(c1ccccc1)c1ccccc1)C(=O)N[C@H](C(=O)N[C@@H](Cc1c[nH]c2ccccc12)C(=O)O)[C@@H](C)CC` (H-[dDip]LDIIW-OH), for which a half-maximal effect in test [5] (EC50) was put at 1900 nM.
With `CC[C@H](C)[C@H](NC(=O)[C@H](CC(=O)O)NC(=O)[C@H](Cc1ccccc1)NC(=O)[C@@H](Cc1ccccc1)NC(C)=O)C(=O)N[C@H](C(=O)N[C@@H](Cc1c[nH]c2ccccc12)C(=O)O)[C@@H](C)CC` (stereo in doubt; 20), the IC50 in test [1] was determined as 330 nM; in test [3], 60 nM.
In the case of `CC[C@H](C)[C@H](NC(=O)[C@H](CC(=O)O)NC(=O)[C@H](Cc1ccccc1)NC(=O)[C@@H](Cc1ccccc1)NC(C)=O)C(=O)N[C@H](C(=O)N[C@@H](Cc1c[nH]c2ccccc12)C(=O)O)[C@@H](C)CC` (stereo in doubt; 21), the IC50 in test [3] turned out to be 20 nM; in test [4], 2200 nM.
